This note sets out measurements from ChEMBL document CHEMBL4316611, “Design, synthesis and evaluation of novel (S)-tryptamine derivatives containing an allyl group and an aryl sulfonamide unit as anticancer agents” (Bioorg Med Chem Lett, 2019).

Common to all, as to assay type: functional, cell-based
The test system of one assay is CNE. Kind of assay: Cytotoxicity in human CNE1 cells assessed as reduction in cell viability incubated for 48 hrs by MTT assay. In short, it runs like this:
(§1)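 MTT viability assay; cells exposed continuously to compounds for 48 h. IC50 values reported as mean ± SD. Cisplatin served as positive control.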
A general note: Tetrazolium assays rely on reduction of a dye to a coloured formazan, in cell work by metabolically active cells.

The test system of a further assay is HeLa. Kind of assay: Cytotoxicity in human HeLa cells assessed as reduction in cell viability incubated for 48 hrs by MTT assay. The essentials: as §1
In a further assay the test system is A549. The assay is described as follows: Cytotoxicity in human A549 cells assessed as reduction in cell viability incubated for 48 hrs by MTT assay. The conditions noted are these: A549, 48 h. The essentials: as §1
In a further assay the test system is HepG2. The assay is described as follows: Cytotoxicity in human HepG2 cells assessed as reduction in cell viability incubated for 48 hrs by MTT assay. As to conditions: HepG2, 48 h. The essentials: as §1

As usually defined, the IC50 is the concentration that gives 50% inhibition. With `CCC[C@@H](Cc1c[nH]c2ccccc12)NS(=O)(=O)c1c(C(C)C)cc(C(C)C)cc1C(C)C`, the IC50 in the assay with CNE is 17.8 µM; in the assay on HeLa, 16.4 µM; with A549 it was 39.8 µM; in the assay with HepG2, 30.8 µM.

`C=CC[C@@H](Cc1c[nH]c2ccccc12)NS(=O)(=O)c1cc(F)c(Br)cc1F`: the IC50 was determined as 43.4 µM in the assay on CNE, 58.9 µM with HeLa, 65 µM in the assay on A549 and 35.3 µM in the assay on HepG2.

Take `C=CC[C@@H](Cc1c[nH]c2ccccc12)NS(=O)(=O)c1ccc(F)cc1`: the concentration for half-maximal inhibition (IC50) with HeLa and with HepG2 was greater than 100 µM each time.

With `C=CC[C@@H](Cc1c[nH]c2ccccc12)NS(=O)(=O)c1ccccc1OC(F)(F)F`, the IC50 with CNE was 66.9 µM; in the assay with HeLa it was 68.2 µM; in the assay with A549, 65.9 µM; in the assay on HepG2, 39.5 µM.

On to `C=CC[C@@H](Cc1c[nH]c2ccccc12)NS(=O)(=O)c1ccc(F)cc1Cl`, for which the half-inhibitory concentration (IC50) with HeLa turned out to be 61.7 µM; with HepG2, 71.7 µM.

In the case of `CCC[C@@H](Cc1c[nH]c2ccccc12)NS(=O)(=O)c1ccccc1`, the IC50 in the assay on CNE was 47.1 µM; in the assay on HeLa it was 78.9 µM; with A549 it was 91.5 µM; in the assay with HepG2, 68.7 µM.

With `C=CC[C@@H](Cc1c[nH]c2ccccc12)NS(=O)(=O)c1ccccc1Cl`, the half-inhibitory concentration (IC50) with HeLa and in the assay on HepG2 was greater than 100 µM in each case.

On to `C=CC[C@@H](Cc1c[nH]c2ccccc12)NS(=O)(=O)c1cccc2c(N(C)C)cccc12`, for which the IC50 with CNE amounted to 36 µM; with HeLa, 34.5 µM; in the assay on A549, 52.4 µM; in the assay on HepG2, 52 µM.

For `C=CC[C@@H](Cc1c[nH]c2ccccc12)NS(=O)(=O)c1ccc(Cl)c(C(F)(F)F)c1`, the IC50 in the assay with CNE amounted to 28.8 µM; in the assay on HeLa it was 42.8 µM; in the assay on A549, 34.3 µM; in the assay with HepG2, 24.4 µM.

As for `C=CC[C@@H](Cc1c[nH]c2ccccc12)NS(=O)(=O)c1cc(Cl)c(F)cc1F`, the IC50 in the assay on CNE was 34.2 µM; with HeLa it was 46.9 µM; in the assay on A549, 50.7 µM; in the assay with HepG2, 33.2 µM.

For the molecule `C=CC[C@@H](Cc1c[nH]c2ccccc12)NS(=O)(=O)c1ccc(-c2ccccc2)cc1`, the half-inhibitory concentration (IC50) in the assay on CNE worked out at 34.5 µM; in the assay with HeLa it was 34.5 µM; in the assay on A549, 33.6 µM; in the assay with HepG2 it was 43 µM.

Consider `C=CC[C@@H](Cc1c[nH]c2ccccc12)NS(=O)(=O)c1ccc2ccccc2c1`, for which the IC50 in the assay with CNE was 45.2 µM; in the assay on HeLa it was 52.7 µM; in the assay with A549, 55.5 µM; with HepG2, 44.9 µM.

On to `C=CC[C@@H](Cc1c[nH]c2ccccc12)NS(=O)(=O)c1ccc(C(F)(F)F)cc1Cl`, for which the IC50 stood at 36.1 µM with CNE, 44.8 µM in the assay with HeLa, 53 µM in the assay with A549 and 33.1 µM in the assay with HepG2.

As for `C=CC[C@@H](Cc1c[nH]c2ccccc12)NS(=O)(=O)c1ccc(F)c(C(F)(F)F)c1`, the half-inhibitory concentration (IC50) in the assay with CNE was 27 µM; with HeLa it was 32 µM; in the assay on A549, 38.5 µM; in the assay with HepG2 it was 36.3 µM.

Regarding `C=CC[C@@H](Cc1c[nH]c2ccccc12)NS(=O)(=O)c1ccc(Cl)cc1Cl`, the half-maximal inhibitory concentration (IC50) came to 42.7 µM with CNE, 41.1 µM in the assay on HeLa, 55.7 µM in the assay on A549 and 55.4 µM in the assay with HepG2.

As to `C=CC[C@@H](Cc1c[nH]c2ccccc12)NS(=O)(=O)c1ccc(Cl)cc1[N+](=O)[O-]`, the IC50 is 67.9 µM with HeLa and 71.3 µM with HepG2.

As for `C=CC[C@@H](Cc1c[nH]c2ccccc12)NS(=O)(=O)c1cc(Br)cc(C(F)(F)F)c1`, the half-maximal inhibitory concentration (IC50) turned out to be 22.9 µM in the assay on CNE, 31.9 µM in the assay with HeLa, 29.3 µM with A549 and 25.3 µM with HepG2.

Consider `C=CC[C@@H](Cc1c[nH]c2ccccc12)NS(=O)(=O)c1ccc(C(F)(F)F)cc1`, for which the IC50 in the assay with CNE came to 38.1 µM; in the assay with HeLa, 41.7 µM; in the assay on A549, 49.9 µM; in the assay on HepG2 it was 51.8 µM.

Regarding `C=CC[C@@H](Cc1c[nH]c2ccccc12)NS(=O)(=O)c1ccc(Br)cc1`, the IC50 was 41.2 µM in the assay on CNE, 61 µM in the assay on HeLa, 58.6 µM with A549 and 39.6 µM in the assay with HepG2.

As for `C=CC[C@@H](Cc1c[nH]c2ccccc12)NS(=O)(=O)c1cc(C)ccc1C`, the IC50 in the assay with CNE was 42 µM; in the assay on HeLa, 45.6 µM; in the assay on A549, 48.3 µM; in the assay with HepG2 it was 44.6 µM.

As to `C=CC[C@@H](Cc1c[nH]c2ccccc12)NS(=O)(=O)c1c(C)cc(C)cc1C`, the concentration for half-maximal inhibition (IC50) is 31.5 µM in the assay with CNE, 35.3 µM in the assay on HeLa, 40.4 µM with A549 and 37.2 µM with HepG2.

With `C=CC[C@@H](Cc1c[nH]c2ccccc12)NS(=O)(=O)c1ccc(Cl)cc1F`, the half-maximal inhibitory concentration (IC50) in the assay with HeLa came to 74.4 µM; with HepG2 it was 78.4 µM.

For the molecule `C=CC[C@@H](Cc1c[nH]c2ccccc12)NS(=O)(=O)c1ccc(OC(F)(F)F)cc1`, the 50% inhibitory concentration (IC50) in the assay on CNE worked out at 39.9 µM; in the assay on HeLa, 57.3 µM; with A549 it was 57.8 µM; in the assay with HepG2, 36 µM.

For the molecule `C=CC[C@@H](Cc1c[nH]c2ccccc12)NS(=O)(=O)c1ccc(Br)c(F)c1`, the IC50 in the assay on HeLa worked out at 54.5 µM; in the assay on HepG2 it was 58.1 µM.

For the molecule `C=CC[C@@H](Cc1c[nH]c2ccccc12)NS(=O)(=O)c1c(C)c(C)cc(C)c1C`, the 50% inhibitory concentration (IC50) with CNE worked out at 26.3 µM; with HeLa it was 26.1 µM; in the assay on A549, 29.9 µM; with HepG2, 24.7 µM.

Consider `C=CC[C@H](N)Cc1c[nH]c2ccccc12`, for which the IC50 with CNE, in the assay on HeLa, with A549 and in the assay on HepG2 was greater than 100 µM in each case.

Regarding `C=CC[C@@H](Cc1c[nH]c2ccccc12)NS(=O)(=O)c1ccc(C)c(F)c1`, the IC50 in the assay on CNE is 39.8 µM; in the assay with HeLa, 43.6 µM; in the assay with A549, 70.2 µM; in the assay with HepG2 it was 39.1 µM.

For the molecule `C=CC[C@@H](Cc1c[nH]c2ccccc12)NS(=O)(=O)c1cccc(Br)c1`, the half-inhibitory concentration (IC50) with CNE is 48 µM; with HeLa, 40.5 µM; in the assay on A549, 52.1 µM; in the assay on HepG2 it was 58.9 µM.

For the molecule `C=CC[C@@H](Cc1c[nH]c2ccccc12)NS(=O)(=O)c1ccc(C(F)(F)F)cc1[N+](=O)[O-]`, the IC50 in the assay on CNE was determined as 39.3 µM; with HeLa, 35.7 µM; in the assay on A549 it was 74.2 µM; in the assay with HepG2 it was 40.4 µM.

As to `C=CC[C@@H](Cc1c[nH]c2ccccc12)NS(=O)(=O)c1ccc(C)cc1`, the IC50 in the assay on HeLa and in the assay on HepG2 was greater than 100 µM in each case.

Turning to `C=CC[C@@H](Cc1c[nH]c2ccccc12)NS(=O)(=O)c1ccc(Cl)c([N+](=O)[O-])c1`, the concentration for half-maximal inhibition (IC50) with HeLa came out at 53.2 µM; in the assay with HepG2, 89.7 µM.

As to `C=CC[C@@H](Cc1c[nH]c2ccccc12)NS(=O)(=O)c1cc(C(F)(F)F)cc(C(F)(F)F)c1`, the IC50 in the assay on CNE came out at 24.1 µM; in the assay with HeLa it was 30.2 µM; with A549, 35.6 µM; with HepG2, 21.9 µM.

Turning to `CCC[C@H](N)Cc1c[nH]c2ccccc12`, the IC50 in the assay with CNE, in the assay with HeLa, in the assay on A549 and in the assay on HepG2 was greater than 100 µM each time.

Regarding `C=CC[C@@H](Cc1c[nH]c2ccccc12)NS(=O)(=O)c1cccc(C(F)(F)F)c1`, the half-maximal inhibitory concentration (IC50) was determined as 40.7 µM in the assay with CNE, 45.1 µM in the assay with HeLa, 52.1 µM with A549 and 46.9 µM with HepG2.

On to `C=CC[C@@H](Cc1c[nH]c2ccccc12)NS(=O)(=O)c1ccc(Br)c(C)c1`, for which the IC50 in the assay with CNE stood at 38.6 µM; with HeLa, 46.7 µM; in the assay with A549 it was 54.1 µM; in the assay with HepG2, 52.2 µM.

In the case of `C=CC[C@@H](Cc1c[nH]c2ccccc12)NS(=O)(=O)c1ccc(CCC)cc1`, the concentration for half-maximal inhibition (IC50) in the assay on HeLa was determined as 67.1 µM; in the assay on HepG2 it was 58.4 µM.

As for `C=CC[C@@H](Cc1c[nH]c2ccccc12)NS(=O)(=O)c1ccccc1`, the half-inhibitory concentration (IC50) was found to be 40.8 µM with CNE, 69.5 µM with HeLa, 77.1 µM in the assay on A549 and 58.4 µM in the assay with HepG2.

Take `C=CC[C@@H](Cc1c[nH]c2ccccc12)NS(=O)(=O)c1ccc(C(C)C)cc1`: the IC50 in the assay on CNE stood at 43.6 µM; with HeLa, 43.5 µM; in the assay with A549, 53 µM; in the assay on HepG2, 46.4 µM.

On to `C=CC[C@@H](Cc1c[nH]c2ccccc12)NS(=O)(=O)c1ccc(F)c(Cl)c1`, for which the IC50 in the assay with CNE came to 34.2 µM; in the assay with HeLa it was 33.8 µM; in the assay with A549, 41.6 µM; in the assay on HepG2, 38.2 µM.

Turning to `C=CC[C@@H](Cc1c[nH]c2ccccc12)NS(=O)(=O)c1ccc(Br)cc1Cl`, the IC50 is 38.5 µM with CNE, 53.5 µM in the assay on HeLa, 48.8 µM in the assay with A549 and 54.3 µM in the assay with HepG2.

Consider `C=CC[C@@H](Cc1c[nH]c2ccccc12)NS(=O)(=O)c1ccc(Br)cc1F`, for which the figures for the IC50 in the assay on HeLa and with HepG2 were 58.5 µM and 58.7 µM, respectively.

`C=CC[C@@H](Cc1c[nH]c2ccccc12)NS(=O)(=O)c1ccc(C(F)(F)F)cc1Br`: the IC50 turned out to be 34.4 µM with CNE, 39.3 µM with HeLa, 43.9 µM in the assay with A549 and 42.1 µM in the assay with HepG2.
